The source of these data is ChEMBL document CHEMBL1126142, “Potential antitumor agents. 64. Synthesis and antitumor evaluation of dibenzo[1,4]dioxin-1-carboxamides: a new class of weakly binding DNA-intercalating agents” (J Med Chem, 1992).

The source made the active and inactive calls. The rule behind the calls is not given here.

For one data set, the system named is Nucleic Acid. Kind of data set: Binding constant to poly[d(A-T)] by displacement of ethidium bromide. The class given is nucleic-acid assay.
Data set [1] in a line: Lipophilicity (Rm). It is filed as physicochemical. The note with it: AMSA internal standard. The method in brief: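 Relative lipophilicity (Rm) was determined chromatographically using 4'-(9-acridinylamino)methanesulfonanilide (AMSA) as internal standard.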
Data set [2] is described as follows: Cytotoxicity measured on wild-type P388 murine leukemia cells. It is filed as functional, cell-based. The note with it: Mus musculus. The method in brief: (§1)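 A 96-well plate growth-inhibition assay in culture was run with full dose-response curves. IC50 was the drug concentration (μM) reducing cell growth to 50% of untreated controls. Values are means of three determinations. The P388/AMSA subline carries a structurally altered topoisomerase II.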

The subject of data set [3] is P388. Kind of data set: In vivo percentage increase in lifespan with compound after treating wild-type P388 murine leukemia cells with optimal dose; Not active. The class given is functional, organism-based. The following applies: Mus musculus.
The nature of data set [4]: In vivo the optimal dose administered intraperitoneally to wild-type P388 murine leukemia cells. The class given is functional, Mus musculus. In a few lines:
(§2)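 Mice received 10^6 tumor cells intraperitoneally. After 24 h, drug was given ip as a solution in 0.1 mL 30% v/v EtOH/water on days 1, 5 and 9. The optimal dose is expressed as mg/kg per day. Groups were 6 mice, with tests in duplicate.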

The nature of data set [5]: Percentage increase in lifespan with compound after treating wild-type P388 murine leukemia cells with optimal dose. It is filed as functional, Mus musculus. The method in brief: (§3)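 Mice bearing wild-type P388 leukemia, 10^6 cells inoculated intraperitoneally; drug given ip in 0.1 mL 30% v/v EtOH/water on days 1, 5 and 9, starting 24 h after inoculation. ILS = percentage increase in lifespan of treated over untreated tumor-bearing mice at the optimal dose (mg/kg per day); >20% counted significant. Groups of 6 mice, tests in duplicate.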

Data set [6] relates to P388. Briefly: Inhibitory activity against mutant murine leukemia cell line P388/AMSA. The following applies: Mus musculus. It is filed as functional, cell-based. In a few lines: as §1
The test system of data set [7] is P388. Kind of data set: Inhibitory activity against P388 murine leukemia cell which is topoisomerase II enzyme and resistant to classical topo II Inhibitors. It is filed as functional, cell-based. The note with it: Mus musculus. In a few lines:
as §1

Data set [8] is described as follows: In vivo optimal dose administered intraperitoneally to wild-type P388 murine leukemia cells. The class given is functional, Mus musculus. The method in brief:
as §2

A short description of data set [9]: In vivo percentage increase in lifespan with compound after treating wild-type P388 murine leukemia cells with optimal dose. It is filed as functional, Mus musculus. The method in brief: as §3

As for `CN(C)CCNC(=O)c1cccc2c1Oc1ccc(Cl)cc1O2`, the Log K with Nucleic Acid came out at 5.11. This compound also yielded a Rm in data set [1] of 0.1. The compound further returned an IC50 in data set [2] of 1600 nM. The ILS result with P388 [3] is “inactive”. The OD in [4] was 100 mg/kg.
Compound `CN(C)CCNC(=O)c1cccc2c1Oc1c(Cl)cccc1O2` came in with a Log K in the data set on Nucleic Acid of 5.48. Moreover, the Rm in data set [1] is recorded as -0.01. In addition, the IC50 in data set [2] was 230 nM; in the data set on P388 [6], 2600 nM. In [5], the increase in lifespan (ILS) stood at 106%. This compound returned an OD in data set [4] of 100 mg/kg.
Turning to `CN(C)CCNC(=O)c1cccc2c1Oc1ncccc1O2`, the values for the half-inhibitory concentration (IC50) (in the data set on P388 [7]; in data set [2]) were 930 nM and 830 nM, respectively. Besides, in data set [1], the Rm is listed as -0.38. Also, in the data set with P388 [3], the ILS entry is “inactive”. Besides, the OD in [4] was 65 mg/kg.
In turn, `CN(C)CCNC(=O)c1cccc2c1Oc1c(cccc1[N+](=O)[O-])O2` displayed a Log K in the data set on Nucleic Acid of 5.11. The Rm in [1] was -0.28. Moreover, the IC50 in data set [2] was 32 nM; with P388 [6] it was 450 nM. Moreover, the ILS entry in the data set on P388 [3] was “inactive”. Moreover, the OD in [4] is 20 mg/kg.
With `CN(C)CCNC(=O)c1cccc2c1Oc1cc(Br)ccc1O2`, the Log K in the data set on Nucleic Acid was 5.35. The compound further yielded a Rm in [1] of 0.18. Moreover, in data set [2], half-maximal inhibition (IC50) required 3000 nM. In addition, the ILS result in the data set on P388 [3] is “inactive”. For the same compound, the OD in [4] was found to be 150 mg/kg.
In the data set with Nucleic Acid, `Cc1cccc2c1Oc1c(cccc1C(=O)NCCN(C)C)O2` gave a Log K of 5.28. This compound also showed a Rm in data set [1] of 0.09. For the same compound, the half-inhibitory concentration (IC50) in data set [2] was 250 nM; in the data set on P388 [6] it was 7700 nM. In data set [5], the ILS came to 144%. Also, the OD in data set [4] is 100 mg/kg.
For the compound `CN(C)CCNC(=O)c1cc([N+](=O)[O-])cc2c1Oc1ccccc1O2`, in the data set on Nucleic Acid, the Log K came out at 5.37. Moreover, the Rm in data set [1] is recorded as -0.16. The IC50 in data set [2] amounted to 1700 nM. Besides, the ILS result in the data set on P388 [3] was “inactive”. Further, in [4], the OD is 225 mg/kg.
In turn, `Cc1cccc2c1Oc1cccc(C(=O)NCCN(C)C)c1O2` had a Log K in the data set with Nucleic Acid of 5.26. This compound also had a Rm in data set [1] of 0.14. For the same compound, the IC50 in data set [2] turned out to be 2100 nM. The ILS entry in the data set with P388 [3] is “inactive”. In data set [4], this compound showed an OD of 45 mg/kg.
On to `CN(C)CCNC(=O)c1cccc2c1Oc1ccccc1O2`, for which the Log K with Nucleic Acid was 5.05. The OD in data set [8] stood at 150 mg/kg. Besides, the Rm in data set [1] worked out at 0.01. The IC50 in [2] worked out at 3000 nM; in the data set on P388 [6], 1800 nM. Also, in data set [9], the ILS is 76%.
Take `CN(C)CCCCNC(=O)c1cccc2c1Oc1ccccc1O2`: the Log K in the data set with Nucleic Acid was found to be 4.9. This compound also registered an OD in data set [8] of 150 mg/kg. The compound also yielded a Rm in data set [1] of 0.13. Also, in data set [2], the IC50 was > 20000 nM. Also, the ILS result in the data set on P388 [3] is “inactive”.
In the data set with Nucleic Acid, `CN(C)CCNC(=O)c1cccc2c1Oc1ccc(Br)cc1O2` gave a Log K of 5.34. The compound also had a Rm in data set [1] of 0.18. In [2], this compound yielded a half-maximal inhibitory concentration (IC50) of 1900 nM. Besides, in the data set on P388 [3], the ILS entry was “inactive”. The OD in [4] stood at 100 mg/kg.
As to `COc1cccc2c1Oc1c(cccc1C(=O)NCCN(C)C)O2`, the Log K in the data set with Nucleic Acid worked out at 5.55. The Rm in data set [1] is listed as -0.02. In addition, the 50% inhibitory concentration (IC50) in [2] is 380 nM; in the data set on P388 [6] it was 520 nM. For the same compound, the increase in lifespan (ILS) in data set [5] turned out to be 45%. In data set [4], the OD was determined as 45 mg/kg.
Take `CN(C)CCNC(=O)c1cccc2c1Oc1cccnc1O2`: in the data set on Nucleic Acid, the Log K is 4.73. In addition, in data set [1], the Rm is on record as -0.49. Moreover, the IC50 in data set [2] stood at 8000 nM. The ILS entry in the data set with P388 [3] is “inactive”. Further, the OD in [4] stood at 100 mg/kg.
The matching figures for `COc1cccc2c1Oc1cccc(C(=O)NCCN(C)C)c1O2`: 5.18, -0.19, 1600 nM, “inactive” and 100 mg/kg.
On to `CN(C)CCNC(=O)c1cccc2c1Oc1cccc(Cl)c1O2`, for which the Log K in the data set on Nucleic Acid is 5.15. In addition, the Rm in data set [1] was determined as 0.21. Moreover, the IC50 in data set [2] came to 1300 nM. Moreover, the ILS result with P388 [3] is “inactive”. In [4], this compound came in with an OD of 100 mg/kg.
In the data set on Nucleic Acid, `CN(C)CCNC(=O)c1cccc2c1Oc1ccc([N+](=O)[O-])cc1O2` came in with a Log K of 5.64. Besides, the Rm in data set [1] was -0.14. In addition, in data set [2], the IC50 came to 6000 nM. Moreover, in [5], the increase in life span (ILS) turned out to be 96%. Further, in [4], the OD worked out at 150 mg/kg.
In the data set with Nucleic Acid, `CN(C)CCNC(=O)c1cccc2c1Oc1cccc([N+](=O)[O-])c1O2` returned a Log K of 5.06. Further, the Rm in data set [1] is reported as -0.2. For the same compound, the concentration for half-maximal inhibition (IC50) in data set [2] turned out to be 2500 nM. The ILS result in the data set on P388 [3] was “inactive”. For the same compound, in [4], the OD came out at 150 mg/kg.
As to `CN(C)CCNC(=O)c1cccc2c1Oc1cc(Cl)c(Cl)cc1O2`, the half-inhibitory concentration (IC50) amounted to 830 nM with P388 [7] and 5130 nM in data set [2]. Besides, the Rm in data set [1] is on record as 0.25. Besides, the ILS result in the data set on P388 [3] was “inactive”. In data set [4], this compound gave an OD of 150 mg/kg.
Take `Cc1ccc2c(c1)Oc1cccc(C(=O)NCCN(C)C)c1O2`: in the data set on Nucleic Acid, the Log K amounted to 5.11. The Rm in [1] turned out to be 0.2. This compound also gave an IC50 in data set [2] of 3300 nM. Besides, the ILS result in the data set on P388 [3] is “inactive”. Further, the OD in data set [4] was found to be 45 mg/kg.
`CN(C)CCNC(=O)c1cccc2c1Oc1c(Br)cccc1O2` returned a Log K in the data set on Nucleic Acid of 5.23. Further, the Rm in data set [1] is on record as -0.01. Moreover, the IC50 in data set [2] is 210 nM; with P388 [6], 730 nM. For the same compound, the increase in life span (ILS) in data set [5] is given as 154%. In addition, in data set [4], the OD stood at 100 mg/kg.
In turn, `CN(C)CCNC(=O)c1cccc2c1Oc1cc([N+](=O)[O-])ccc1O2` yielded a Log K in the data set with Nucleic Acid of 5.64. Further, the Rm in [1] is reported as -0.14. The compound further gave a half-maximal inhibitory concentration (IC50) in [2] of 3700 nM. The ILS in [5] stood at 96%. Besides, in data set [4], the OD turned out to be 150 mg/kg.
`CN(C)CCNC(=O)c1ccc2c(c1)Oc1ccccc1O2` returned a Log K with Nucleic Acid of 4.84. The compound further returned a Rm in data set [1] of 0.11. Moreover, the half-inhibitory concentration (IC50) in data set [2] was 5800 nM. The ILS entry in the data set on P388 [3] was “inactive”. The OD in [4] came to 150 mg/kg.
For `CN(C)CCNC(=O)c1cccc2c1Oc1c(cccc1C(=O)NCCN(C)C)O2` the same measures were 4.48, -0.68, 720 nM, “inactive” and 100 mg/kg.
For `CN(C)CCNC(=O)c1ccc2c(c1)Oc1ccc(C(=O)NCCN(C)C)cc1O2`, the Log K with Nucleic Acid was found to be 6.81. For the same compound, in data set [1], the Rm is on record as -1.21. Further, the half-maximal inhibitory concentration (IC50) in [2] is > 10000 nM. Moreover, the ILS result in the data set with P388 [3] is “inactive”. Moreover, in [4], the OD was determined as 225 mg/kg.

In general, IC50 refers to the concentration needed to halve the response being measured. Read a low IC50 as greater potency in that assay. As a reminder, the ILS is how much longer treated animals lived than controls.
